The record followed here is ChEMBL document CHEMBL4390691, “Discovery of 1,3-dihydro-2H-imidazo[4,5-c]quinolin-2-ones based novel, potent and PI3Kδ selective inhibitors” (Bioorg Med Chem Lett, 2019).

A short description of data set [1]: Tmax in C57BL/6J mouse at 3 mg/kg, po measured up to 30 hrs by LC-MS/MS analysis. The class given is ADME, organism-based. The settings on record: in vivo. The essentials:
(§1)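 Male C57BL/6J mice (n = 6) received single doses of 3 mg/kg po or 1 mg/kg iv. Plasma concentrations were measured by LC-MS. Values are mean ± SD. Oral bioavailability (%F) was calculated from the ratio to iv AUC.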

A short description of data set [2]: Cmax in C57BL/6J mouse at 3 mg/kg, po measured up to 30 hrs by LC-MS/MS analysis. The class given is ADME, organism-based. On the set-up: dose 3 mg/kg, route oral. The settings on record: in vivo. The essentials:
as §1

Data set [3] is described as follows: Half life in C57BL/6J mouse at 3 mg/kg, po measured up to 30 hrs by LC-MS/MS analysis. The settings on record: in vivo. The data set is classed as ADME, organism-based. In a few lines: as §1
Data set [4] is described as follows: Clearance in C57BL/6J mouse at 1 mg/kg, iv measured up to 30 hrs by LC-MS/MS analysis. The class given is ADME, organism-based. Particulars: in vivo. In a few lines:
as §1

A short description of data set [5]: AUC (0 to infinity) in C57BL/6J mouse 3 mg/kg, po measured up to 30 hrs by LC-MS/MS analysis. The settings on record: in vivo. The arrangement: dose 3 mg/kg, route oral, time infinity. The data set is classed as ADME, organism-based. The essentials: (§2)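 Single-dose PK in male C57BL/6J mice (n = 6), dosed 1 mg/kg iv or 3 mg/kg orally. Plasma drug levels were measured by LC-MS, and PK parameters (Tmax, Cmax, t1/2, Cl, AUC, %F) were derived. Values are given as mean ± SD. Oral bioavailability was calculated against the iv AUC.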

A short description of data set [6]: AUC (0 to infinity) in C57BL/6J mouse 1 mg/kg, iv measured up to 30 hrs by LC-MS/MS analysis. The arrangement: dose 1 mg/kg, time infinity, route intravenous. Particulars: in vivo. The data set is classed as ADME, organism-based. In a few lines: as §2
Data set [7] can be described thus: Oral bioavailability in C57BL/6J mouse at 3 mg/kg measured up to 30 hrs by LC-MS/MS analysis. The class given is ADME, organism-based. Particulars: in vivo. In a few lines:
as §1

The nature of data set [8]: Toxicity in DBA1/J mouse assessed as reduction in body weight at 60 mg/kg, po […] measured thrice per week. The data set is classed as organism-based. Particulars: in vivo, 336 h.
The subject of data set [9] is Mus musculus. The data set can be described thus: Antiarthritic activity in complete Freund's adjuvant-induced DBA1/J mouse arthritis model assessed as inhibition in clinical arthritis score at 60 mg/kg, po administered for 14 days relative to control. The class given is functional, organism-based. The settings on record: in the assay text read “4 weeks” for “14 days”. In a few lines: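 Male DBA1j mice had arthritis induced with a collagen mixture and were enrolled once clinical signs appeared. Animals were split into four groups of eight: vehicle, a positive control and two doses of test compound. Treatment ran four weeks. The read-out was percentage inhibition of clinical arthritis score versus the vehicle group.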

Data set [10] deals with T1, Phosphatidylinositol 4,5-bisphosphate 3-kinase catalytic subunit delta isoform (Homo sapiens, UniProt O00329).
T1 sequence (O00329 whole entry): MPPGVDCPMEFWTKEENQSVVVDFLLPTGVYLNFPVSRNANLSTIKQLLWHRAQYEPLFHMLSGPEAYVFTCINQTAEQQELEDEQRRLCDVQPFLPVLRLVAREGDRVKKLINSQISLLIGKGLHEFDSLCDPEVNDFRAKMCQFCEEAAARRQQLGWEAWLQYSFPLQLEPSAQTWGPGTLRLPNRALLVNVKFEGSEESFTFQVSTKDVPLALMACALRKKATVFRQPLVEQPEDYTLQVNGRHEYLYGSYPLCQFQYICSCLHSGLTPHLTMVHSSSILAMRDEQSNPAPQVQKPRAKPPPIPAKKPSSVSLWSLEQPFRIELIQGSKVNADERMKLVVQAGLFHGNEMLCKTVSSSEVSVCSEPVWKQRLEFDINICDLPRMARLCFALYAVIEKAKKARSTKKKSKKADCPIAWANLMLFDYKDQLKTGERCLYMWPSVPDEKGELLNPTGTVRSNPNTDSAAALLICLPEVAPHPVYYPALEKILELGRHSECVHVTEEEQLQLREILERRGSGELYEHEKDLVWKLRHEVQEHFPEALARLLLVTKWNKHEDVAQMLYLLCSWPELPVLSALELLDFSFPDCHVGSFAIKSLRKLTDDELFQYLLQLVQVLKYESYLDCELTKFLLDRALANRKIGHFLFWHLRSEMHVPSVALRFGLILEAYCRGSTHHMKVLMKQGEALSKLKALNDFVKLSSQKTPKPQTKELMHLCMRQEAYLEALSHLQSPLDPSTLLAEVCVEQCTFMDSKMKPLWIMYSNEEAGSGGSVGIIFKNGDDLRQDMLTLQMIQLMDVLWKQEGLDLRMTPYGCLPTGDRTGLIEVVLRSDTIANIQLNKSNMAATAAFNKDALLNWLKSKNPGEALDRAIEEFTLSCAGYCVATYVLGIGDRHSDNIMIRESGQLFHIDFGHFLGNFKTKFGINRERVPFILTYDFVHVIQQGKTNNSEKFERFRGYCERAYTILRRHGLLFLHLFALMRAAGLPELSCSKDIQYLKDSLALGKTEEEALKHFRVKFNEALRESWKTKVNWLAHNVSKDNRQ
The data set can be described thus: Inhibition of human PI3Kdelta using PIP2 as substrate after 1 hr.

In data set [11] the target is Phosphatidylinositol 4,5-bisphosphate 3-kinase catalytic subunit alpha isoform (Homo sapiens, UniProt P42336). The data set can be described thus: Inhibition of human PI3Kalpha using PIP2 as substrate after 1 hr.
Data set [12] concerns the target Phosphatidylinositol 4,5-bisphosphate 3-kinase catalytic subunit beta isoform (Homo sapiens, UniProt P42338). In words: Inhibition of human PI3Kbeta using PIP2 as substrate after 1 hr.
The target of data set [13] is Phosphatidylinositol 4,5-bisphosphate 3-kinase catalytic subunit gamma isoform (Homo sapiens, UniProt P48736). The data set can be described thus: Inhibition of human PI3Kgamma using PIP2 as substrate after 1 hr.
Data set [14] deals with Serine/threonine-protein kinase mTOR (Homo sapiens, UniProt P42345). The data set can be described thus: Inhibition of mTOR (unknown origin) assessed as reduction in p70S6K phosphorylation.
The test system of data set [15] is TMD8. In words: Antiproliferative activity against human TMD8 cells. The class given is functional, cell-based.

As usually defined, the Tmax is the time at which the peak concentration occurs. In general, Cmax refers to the highest concentration seen after dosing. The half-life is the time in which the quantity being followed falls by half. Low values mean rapid decline, high ones slow decline. As usually defined, the clearance is the volume of plasma or blood freed of the substance per unit of time. Usually AUC stands for concentration integrated over time. Read a high AUC as high exposure. Broadly, the bioavailability is the share of a dose that reaches the circulation, judged against a reference dose that is usually intravenous. Low values mean poor availability, high ones good availability. For orientation: IC50 means the concentration needed to halve the response being measured.

Activity calls are given as the source filed them. The rule behind the calls is not given here.

Chain of Phosphatidylinositol 4,5-bisphosphate 3-kinase catalytic subunit beta isoform (P42338 whole entry, canonical isoform): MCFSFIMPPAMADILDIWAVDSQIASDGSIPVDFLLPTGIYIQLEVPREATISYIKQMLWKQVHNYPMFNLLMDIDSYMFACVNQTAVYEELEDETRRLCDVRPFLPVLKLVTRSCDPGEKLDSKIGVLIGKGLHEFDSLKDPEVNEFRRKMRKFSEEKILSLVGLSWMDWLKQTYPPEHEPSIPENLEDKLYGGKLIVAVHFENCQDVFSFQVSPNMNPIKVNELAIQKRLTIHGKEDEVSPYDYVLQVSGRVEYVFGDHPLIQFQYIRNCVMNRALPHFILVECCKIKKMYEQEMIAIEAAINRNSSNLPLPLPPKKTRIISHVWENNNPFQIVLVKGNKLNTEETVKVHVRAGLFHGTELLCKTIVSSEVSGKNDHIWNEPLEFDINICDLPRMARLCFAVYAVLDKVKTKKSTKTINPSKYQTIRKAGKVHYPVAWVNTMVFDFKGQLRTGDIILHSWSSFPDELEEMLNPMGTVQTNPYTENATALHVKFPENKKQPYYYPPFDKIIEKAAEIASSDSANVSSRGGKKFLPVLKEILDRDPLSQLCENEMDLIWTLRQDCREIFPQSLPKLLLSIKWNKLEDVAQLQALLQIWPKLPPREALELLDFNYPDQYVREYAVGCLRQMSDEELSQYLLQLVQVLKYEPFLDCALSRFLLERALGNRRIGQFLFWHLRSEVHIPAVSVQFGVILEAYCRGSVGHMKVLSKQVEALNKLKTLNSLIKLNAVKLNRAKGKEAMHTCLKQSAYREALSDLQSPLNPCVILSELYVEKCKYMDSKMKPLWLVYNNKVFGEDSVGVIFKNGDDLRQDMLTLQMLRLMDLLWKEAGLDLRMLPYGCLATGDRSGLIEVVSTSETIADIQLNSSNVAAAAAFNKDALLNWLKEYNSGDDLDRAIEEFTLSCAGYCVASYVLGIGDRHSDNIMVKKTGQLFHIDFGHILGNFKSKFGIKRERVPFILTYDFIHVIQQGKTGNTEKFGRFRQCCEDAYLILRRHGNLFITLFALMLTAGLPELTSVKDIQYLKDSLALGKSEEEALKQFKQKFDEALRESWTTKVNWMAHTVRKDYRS
Chain of Phosphatidylinositol 4,5-bisphosphate 3-kinase catalytic subunit gamma isoform (P48736 whole entry, canonical isoform): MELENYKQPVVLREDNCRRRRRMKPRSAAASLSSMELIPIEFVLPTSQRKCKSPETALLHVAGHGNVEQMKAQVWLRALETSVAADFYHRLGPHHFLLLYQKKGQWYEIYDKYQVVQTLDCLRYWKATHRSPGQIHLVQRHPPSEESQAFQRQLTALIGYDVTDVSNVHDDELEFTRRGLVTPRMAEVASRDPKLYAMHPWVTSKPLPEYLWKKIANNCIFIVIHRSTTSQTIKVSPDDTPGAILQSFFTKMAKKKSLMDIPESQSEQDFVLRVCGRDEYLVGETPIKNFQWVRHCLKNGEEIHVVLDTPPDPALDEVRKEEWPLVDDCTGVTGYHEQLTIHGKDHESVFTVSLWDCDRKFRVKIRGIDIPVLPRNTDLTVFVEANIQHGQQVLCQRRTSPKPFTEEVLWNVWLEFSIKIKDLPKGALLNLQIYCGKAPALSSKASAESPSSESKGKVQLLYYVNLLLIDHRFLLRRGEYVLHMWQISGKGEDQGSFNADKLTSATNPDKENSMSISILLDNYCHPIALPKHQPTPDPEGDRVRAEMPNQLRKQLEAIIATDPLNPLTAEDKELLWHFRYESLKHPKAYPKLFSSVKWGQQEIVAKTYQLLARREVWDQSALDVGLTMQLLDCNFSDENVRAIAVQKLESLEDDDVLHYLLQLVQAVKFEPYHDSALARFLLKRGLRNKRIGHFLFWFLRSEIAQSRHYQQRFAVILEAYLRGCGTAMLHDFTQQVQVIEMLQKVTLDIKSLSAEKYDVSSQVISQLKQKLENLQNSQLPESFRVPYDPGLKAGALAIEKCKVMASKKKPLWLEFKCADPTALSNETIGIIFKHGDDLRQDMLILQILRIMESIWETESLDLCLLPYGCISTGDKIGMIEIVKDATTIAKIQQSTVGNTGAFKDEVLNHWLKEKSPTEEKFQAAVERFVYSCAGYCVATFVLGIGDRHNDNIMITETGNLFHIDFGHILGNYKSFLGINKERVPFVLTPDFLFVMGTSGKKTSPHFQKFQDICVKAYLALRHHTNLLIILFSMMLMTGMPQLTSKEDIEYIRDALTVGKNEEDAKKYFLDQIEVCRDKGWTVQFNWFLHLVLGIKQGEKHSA
Chain of Phosphatidylinositol 4,5-bisphosphate 3-kinase catalytic subunit alpha isoform (P42336 whole entry, looked up, canonical isoform): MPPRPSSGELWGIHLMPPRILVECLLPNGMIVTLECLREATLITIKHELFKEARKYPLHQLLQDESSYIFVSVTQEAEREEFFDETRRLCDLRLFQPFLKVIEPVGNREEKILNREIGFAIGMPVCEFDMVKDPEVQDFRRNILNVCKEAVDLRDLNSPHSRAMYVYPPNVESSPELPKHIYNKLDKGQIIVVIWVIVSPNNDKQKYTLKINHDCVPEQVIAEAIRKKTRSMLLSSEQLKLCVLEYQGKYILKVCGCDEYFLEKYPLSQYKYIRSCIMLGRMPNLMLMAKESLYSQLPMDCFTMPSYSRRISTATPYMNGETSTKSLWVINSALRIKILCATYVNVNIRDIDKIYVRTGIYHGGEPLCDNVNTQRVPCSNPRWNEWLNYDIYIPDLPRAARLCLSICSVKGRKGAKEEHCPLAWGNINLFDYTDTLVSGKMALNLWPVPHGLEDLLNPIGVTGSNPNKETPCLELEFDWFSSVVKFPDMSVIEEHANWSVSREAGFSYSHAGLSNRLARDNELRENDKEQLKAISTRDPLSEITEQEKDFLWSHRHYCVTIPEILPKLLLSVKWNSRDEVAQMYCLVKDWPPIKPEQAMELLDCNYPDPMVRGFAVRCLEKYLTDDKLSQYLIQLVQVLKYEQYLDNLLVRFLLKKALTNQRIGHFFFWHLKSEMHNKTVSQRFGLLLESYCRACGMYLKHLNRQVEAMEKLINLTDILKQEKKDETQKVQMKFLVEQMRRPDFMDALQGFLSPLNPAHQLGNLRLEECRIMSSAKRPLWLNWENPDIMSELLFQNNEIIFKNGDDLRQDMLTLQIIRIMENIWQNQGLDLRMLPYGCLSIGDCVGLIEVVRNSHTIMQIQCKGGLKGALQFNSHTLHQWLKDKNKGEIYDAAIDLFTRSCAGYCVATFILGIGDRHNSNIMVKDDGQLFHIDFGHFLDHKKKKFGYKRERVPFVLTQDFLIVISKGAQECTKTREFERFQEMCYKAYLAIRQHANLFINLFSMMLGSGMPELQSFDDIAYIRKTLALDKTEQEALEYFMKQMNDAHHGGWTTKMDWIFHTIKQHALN

On to `Cn1c(=O)n(-c2ccc(C(C)(C)C#N)cc2)c2c3cc(-c4cnc5ccccc5c4)ccc3ncc21` [DACTOLISIB], for which the Tmax in data set [1] came out at 0.21 h. For the same compound, in data set [2], the Cmax turned out to be 274 ng/mL. This compound showed a half-life in data set [3] of 1.88 h. Besides, the clearance in [4] amounted to 72.5 mL/min/kg. Besides, the results for the AUC in data set [5] and in data set [6] were 244 ng·h/mL and 215 ng·h/mL, respectively. Moreover, in data set [7], the bioavailability came out at 37.8%. Also, the Activity result in [8] was “Toxic”. The inhibition entry in data set [9] was “Active”.

`COc1ccc(Cn2c(=O)n(C)c3c4cc(-c5cnc6ccccc6c5)ccc4ncc32)cc1`: the IC50 in data set [10] amounted to 9.5 nM; in data set [11] it was 421 nM; in data set [12], 342 nM; in data set [13], 38 nM; in [14], 676 nM. Further, the time to peak (Tmax) in data set [1] was determined as 0.38 h. In data set [2], this compound had a Cmax of 128 ng/mL. In addition, the half-life in [3] was 2.31 h. In [4], the clearance stood at 22.9 mL/min/kg. The AUC was found to be 329 ng·h/mL in [5] and 743 ng·h/mL in data set [6]. In data set [7], this compound yielded a bioavailability of 14.8%.

In the case of `CC(C)c1ccc(Cn2c(=O)n(C)c3c4cc(-c5cnc6ccccc6c5)ccc4ncc32)cc1`, the half-inhibitory concentration (IC50) in data set [10] was determined as 28.3 nM.

`COc1ccc(Cn2c(=O)n(C)c3c4cc(-c5cnc(OC)c(NS(=O)(=O)C(C)C)c5)ccc4ncc32)cc1` returned an IC50 in data set [10] of 6.2 nM.

`COc1ccc(Cn2c(=O)n(C)c3c4cc(-c5ccc(OC)nc5)ccc4ncc32)cc1` displayed an IC50 in [10] of 11.4 nM.

Take `COc1ccc(Cn2c(=O)n(C)c3cnc4ccc(-c5cnc(OC)c(NS(C)(=O)=O)c5)cc4c32)cc1`: the IC50 in [10] was 4.1 nM; in [11], 289 nM; in [12], 241 nM; in [13] it was 42 nM; in data set [14], 580 nM.

On to `CC[C@H](Nc1ncnc2[nH]cnc12)c1nc2cccc(F)c2c(=O)n1-c1ccccc1` [IDELALISIB], for which the values for the IC50 in data set [15] and in data set [14] were 795 nM and greater than 1000 nM, respectively.

In turn, `COc1ccc(Cn2c(=O)n(C)c3c4cc(-c5ccccc5)ccc4ncc32)cc1` gave an IC50 in [10] of 29.4 nM.

In data set [10], `Cc1ccc(Cn2c(=O)n(C)c3c4cc(-c5cnc6ccccc6c5)ccc4ncc32)cc1` displayed an IC50 of 18.4 nM.

In turn, `COc1ccc(Cn2c(=O)n(C)c3c4cc(-c5cnc(OC)c(NS(=O)(=O)C6CC6)c5)ccc4ncc32)cc1` registered an IC50 in data set [10] of 5.9 nM.

In data set [10], `COc1ccc(Cn2c(=O)n(C)c3c4cc(-c5cnc(OC)c(C)c5)ccc4ncc32)cc1` came in with an IC50 of 11.1 nM.

In data set [10], `COc1ccc(Cn2c(=O)n(C)c3c4cc(-c5cccnc5)ccc4ncc32)cc1` yielded an IC50 of 20 nM.
